From ChEMBL document CHEMBL3259795, “Cephalochromin induces G0/G1 cell cycle arrest and apoptosis in A549 human non-small-cell lung cancer cells by inflicting mitochondrial disruption” (J Nat Prod, 2014)
The source made the active and inactive calls. The rule behind the calls is not given here.

Legend:
A549 [1] = assay: Induction of apoptosis in human A549 cells assessed as reduction of survivin expression at 10 uM by Western blot analysis; type: functional, cell-based; settings: TDE = time-dependent effect
In short: (§1)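 A549 cells given 10 μM for 6, 12, 24, 36 h; lysates blotted (40 μg protein, SDS-PAGE, PVDF) for caspase-3/-8/-9, PARP, survivin, Bad, Bcl-xL; ECL detection; survivin bands quantified densitometrically; three independent experiments.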

[2] = Cytotoxicity against human Hep3B cells after 48 hrs by SRB assay
A549 [3] = assay: Induction of apoptosis in human A549 cells assessed as induction of ROS production at 30 uM after 12 hrs using DCF-DA staining by flow cytometry analysis relative to control; type: functional
In short: (§2)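 Intracellular ROS in A549 cells after 12 h at 1, 3, 10, 30 μM, with 5 mM H2O2 as reference, measured by flow cytometry with DCF-DA probe; fold fluorescence over vehicle control; mean ± SEM, three independent determinations.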

A549 [4] = assay: Induction of apoptosis in human A549 cells assessed as downregulation of cyclin D1, cyclin E, Cdk 2, and Cdk 4 protein levels at 10 uM after 6 to 36 hrs by Western blot analysis; type: functional, cell-based
In short: (§3)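 A549 lysates after 10 μM for 6, 12, 24, 36 h, or 1, 3, 10 μM for 24 h; 40 μg protein on 8–12% SDS gels, PVDF transfer, primary antibodies 1 h at room temperature, ECL detection; three independent experiments.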

A549 [5] = assay: Induction of apoptosis in human A549 cells assessed as downregulation of cyclin D1, cyclin E, Cdk 2, and Cdk 4 protein levels after 24 hrs by Western blot analysis; type: functional, cell-based; in short: as §3
A549 [6] = assay: Cell cycle arrest in human A549 cells assessed as accumulation at G0/G1 phase at 10 uM after 48 hrs using propidium iodide staining by flow cytometry analysis (reference value: 57.3 +/- 0.9%); type: functional
[7] = Cytotoxicity against human HuH7 cells after 48 hrs by SRB assay; settings: Huh-7, 48 h
A549 [8] = assay: Induction of apoptosis in human A549 cells assessed as induction of ROS production at 5 mM after 12 hrs using DCF-DA staining by flow cytometry analysis relative to control; type: functional; in short: as §2
A549 [9] = assay: Cell cycle arrest in human A549 cells assessed as accumulation at sub-G1 phase at 10 uM after 48 hrs using propidium iodide staining by flow cytometry analysis (reference value: 1.5 +/- 0.1%); type: functional
A549 [10] = assay: Induction of apoptosis in human A549 cells assessed as increase in expression of LC3-II at 10 uM by Western blot analysis; type: functional, cell-based; settings: TDE = time-dependent effect
In short: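 A549 cells with or without 10 μM for 6, 12, 24, 36 h; LC3 detected by Western blot with ECL; LC3 II band quantified by image analysis; three independent experiments.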

A549 [11] = assay: Cell cycle arrest in human A549 cells assessed as accumulation at S phase at 10 uM after 24 hrs using propidium iodide staining by flow cytometry analysis (reference value: 12 +/- 1.4%); type: functional
A549 [12] = assay: Cytotoxicity against human A549 cells after 48 hrs by SRB assay; type: functional, cell-based
In short: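 A549 cells exposed to a range of concentrations for 48 h, fixed and stained with sulforhodamine B to measure cell number; IC50 from three independent determinations, mean ± SEM.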

[13] = Cytotoxicity against human HT1080 cells after 48 hrs by SRB assay; settings: HT-1080, 48 h
SW1353 = assay: Cytotoxicity against human SW1353 cells after 48 hrs by SRB assay; settings: SW1353, 48 h
A549 [14] = assay: Cell cycle arrest in human A549 cells assessed as accumulation at G2/M phase at 10 uM after 48 hrs using propidium iodide staining by flow cytometry analysis (reference value: 31.9 +/- 1.4%); type: functional
A549 [15] = assay: Cell cycle arrest in human A549 cells assessed as accumulation at S phase at 10 uM after 36 hrs using propidium iodide staining by flow cytometry analysis (reference value: 9.6 +/- 0.9%); type: functional
A549 [16] = assay: Induction of apoptosis in human A549 cells assessed as reduction of Bcl-xL expression at 10 uM after 6 to 36 hrs by Western blot analysis; type: functional, cell-based; in short: as §1
Caco-2 = assay: Cytotoxicity against human Caco2 cells after 48 hrs by SRB assay; settings: Caco-2, 48 h
A549 [17] = assay: Cell cycle arrest in human A549 cells assessed as accumulation at G2/M phase at 10 uM after 36 hrs using propidium iodide staining by flow cytometry analysis (reference value: 35.8 +/- 1.8%); type: functional
A549 [18] = assay: Induction of apoptosis in human A549 cells assessed as DNA level after 24 to 48 hrs using propidium iodide staining by flow cytometry analysis; type: functional, cell-based
In short: (§4)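 A549 cells treated at 3, 10 or 30 μM for 24, 36 or 48 h, fixed, stained with propidium iodide; hypodiploid apoptotic fraction counted by FACScan flow cytometry; mean ± SEM of three determinations versus vehicle control.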

A549 [19] = assay: Induction of apoptosis in human A549 cells assessed as proteolytic cleavage of inactive procaspase-8, 9, and 3 into active caspase-8, 9, and 3 at 10 uM by Western blot analysis; type: functional, cell-based; settings: TDE = time-dependent effect; in short: as §1
A549 [20] = assay: Induction of apoptosis in human A549 cells assessed as induction of ROS production after 12 hrs using DCF-DA staining by flow cytometry analysis; type: functional, cell-based; in short: as §2
A549 [21] = assay: Cell cycle arrest in human A549 cells assessed as accumulation at G2/M phase at 10 uM after 24 hrs using propidium iodide staining by flow cytometry analysis (reference value: 35.2 +/- 2.3%); type: functional
A549 [22] = assay: Induction of apoptosis in human A549 cells assessed as induction of cleaved PARP protein expression at 10 uM after 26 to 36 hrs by Western blot analysis; type: functional, cell-based; settings: in the assay text read “24 to 36 hrs” for “26 to 36 hrs”; in short: as §1
A549 [23] = assay: Induction of apoptosis in human A549 cells assessed as loss of mitochondrial membrane potential at 50 uM after 12 to 24 hrs by flow cytometry analysis; type: functional, cell-based
In short: (§5)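 A549 cells treated 12 and 24 h, stained with rhodamine 123 for 30 min at 37 °C; mean fluorescence by FACScan flow cytometry; CCCP (50 μM) used as depolarising control; mean ± SEM of three independent determinations.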

A549 [24] = assay: Cytotoxicity against human A549 cells after 48 hrs by MTT assay; type: functional, cell-based
In short: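 Viability of A549 cells measured by mitochondrial MTT reduction after 24 and 48 h incubation with indicated concentrations; IC50 at 48 h; mean ± SEM of three determinations, each in triplicate.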

A549 [25] = assay: Cell cycle arrest in human A549 cells assessed as accumulation at sub-G1 phase at 10 uM after 36 hrs using propidium iodide staining by flow cytometry analysis (reference value: 1.7 +/- 0.4%); type: functional
A549 [26] = assay: Induction of apoptosis in human A549 cells assessed as loss of mitochondrial membrane potential at 10 to 30 uM after 12 to 24 hrs by flow cytometry analysis; type: functional, cell-based; in short: as §5
A549 [27] = assay: Induction of apoptosis in human A549 cells assessed as induction of ROS production at 3 uM after 12 hrs using DCF-DA staining by flow cytometry analysis relative to control; type: functional; in short: as §2
A549 [28] = assay: Induction of apoptosis in human A549 cells assessed as reduction of Bad proteins expression at 10 uM after 6 to 36 hrs by Western blot analysis; type: functional, cell-based; in short: as §1
A549 [29] = assay: Induction of apoptosis in human A549 cells assessed as induction of ROS production at 1 uM after 12 hrs using DCF-DA staining by flow cytometry analysis relative to control; type: functional; in short: as §2
A549 [30] = assay: Induction of apoptosis in human A549 cells assessed as induction of ROS production at 10 uM after 12 hrs using DCF-DA staining by flow cytometry analysis relative to control; type: functional; in short: as §2
A549 [31] = assay: Cell cycle arrest in human A549 cells assessed as accumulation at S phase at 10 uM after 48 hrs using propidium iodide staining by flow cytometry analysis (reference value: 9.5 +/- 0.7%); type: functional
A549 [32] = assay: Induction of apoptosis in human A549 cells assessed as induction of ROS production at 10 uM using DCF-DA staining by flow cytometry analysis relative to control; type: functional, cell-based; settings: TDE = time-dependent effect
In short: (§6)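 Cells pretreated 1 h with or without 1 mM Tiron, then 10 μM for 1, 3 or 5 h; intracellular ROS read by DCF-DA flow cytometry; mean ± SEM of three independent determinations versus vehicle.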

A549 [33] = assay: Cell cycle arrest in human A549 cells assessed as accumulation at sub-G1 phase at 10 uM after 24 hrs using propidium iodide staining by flow cytometry analysis (reference value: 2 +/- 0.3%); type: functional
A549 [34] = assay: Cell cycle arrest in human A549 cells assessed as accumulation at G0/G1 phase at 10 uM after 36 hrs using propidium iodide staining by flow cytometry analysis (reference value: 53.1 +/- 1.2%); type: functional
A549 [35] = assay: Induction of apoptosis in human A549 cells assessed as DNA level at 3 to 30 uM using propidium iodide staining by flow cytometry analysis; type: functional, cell-based; settings: TDE = time-dependent effect; in short: as §4
A549 [36] = assay: Cell cycle arrest in human A549 cells assessed as accumulation at G0/G1 phase at 10 uM after 24 hrs using propidium iodide staining by flow cytometry analysis (reference value: 51 +/- 1.1%); type: functional
A549 [37] = assay: Induction of apoptosis in human A549 cells assessed as induction of ROS production at 10 uM after 5 hrs using DCF-DA staining by flow cytometry analysis in presence of Tiron; type: functional, cell-based; in short: as §6
A549 [38] = assay: Induction of apoptosis in human A549 cells assessed as hypodiploid DNA content at 10 to 20 uM after 48 hrs by flow cytometry analysis in presence of Z-VAD-fmk; type: functional, cell-based
In short: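 Cells preincubated 2 h with or without 50 μM Z-VAD-fmk, then exposed to indicated concentrations for 48 h; hypodiploid DNA content read by flow cytometry; mean ± SEM of three independent determinations.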

## CC1CC(=O)c2c(cc3c(-c4c(O)cc(O)c5c(O)c6c(cc45)OC(C)CC6=O)c(O)cc(O)c3c2O)O1 (configuration not stated) [CEPHALOCHROMIN]
A549 [1]
  Activity: tde
[2]
  IC50: 14.3 µM
A549 [3]
  fold change (FC): 4.65
A549 [4]
  Activity: Active
A549 [5]
  Activity: Dose-dependent effect
A549 [6]
  Activity: 52.1%
[7]
  IC50: 4.64 µM
A549 [8]
  fold change (FC): 7.2
A549 [9]
  Activity: 15.5%
A549 [10]
  Activity: tde
A549 [11]
  Activity: 3.9%
A549 [12]
  Activity: Dose-dependent effect
A549 [12]; A549, 48 h
  IC50: 2.72 µM
[13]
  IC50: 4.98 µM
SW1353
  IC50: 3.54 µM
A549 [14]
  Activity: 27.9%
A549 [15]
  Activity: 4.2%
A549 [16]
  Activity: Active
Caco-2
  IC50: 12.4 µM
A549 [17]
  Activity: 32.3%
A549 [18]
  Activity: Dose-dependent effect
A549 [19]
  Activity: tde
A549 [20]
  Activity: Dose-dependent effect
A549 [21]
  Activity: 32.7%
A549 [22]
  Activity: Active
A549 [23]
  Activity: Active
A549 [24]
  Activity: Dose-dependent effect
A549 [24]; A549, 48 h
  IC50: 5.22 µM
A549 [25]
  Activity: 9.8%
A549 [26]
  Activity: Active
A549 [27]
  fold change (FC): 1.89
A549 [28]
  Activity: inactive
A549 [29]
  fold change (FC): 1.24
A549 [30]
  fold change (FC): 2.87
A549 [31]
  Activity: 4.4%
A549 [32]
  Activity: tde
A549 [33]
  Activity: 3.8%
A549 [34]
  Activity: 53.7%
A549 [35]
  Activity: tde
A549 [36]
  Activity: 59.6%
A549 [37]
  Activity: inactive
A549 [38]
  Activity: inactive
